High-throughput results from PubChem.
rRNA inh HTS – inhibits bacterial ribosomal RNA function over humanized ribosomes; E. coli WT GFP vs humanized-ribosome RFP mutants, fluorescence, 24 h; active compounds read low; DMSO median 0, no signal -100; GFP signal change (wild-type ribosome), % (no concentration beside the values); 1.6% of 350,000 active;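 active = significant combined selectivity score with lowered wild-type GFP, culture density cut under 30%, mutant RFP and density less affected; inactive = any of these conditions unmet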
RAD52 anneal inh – RAD52 (human) annealing inhibition; recombinant RAD52 DNA annealing, FRET fluorescence; inhibition, % at 18.7 µM; 0.46% of 360,000 active; AID 651710;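 active = every replicate showing at least 50% inhibition; inconclusive = mean inhibition at least 50% but not in every replicate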
PglD inh – blocks C. jejuni PglD acetyltransferase activity | purified PglD enzyme, DTNB colorimetric CoA detection | 0.098% of 360,000 active | inhibition, % at 12.5 µM | AID 602405; in the data active = inhibition above about 16%, passing the limit was not always enough; inconclusive = no clear call, values can overlap the other calls
XiGFP reactiv – X-chromosome reactivation activator. XiGFP mouse fibroblasts, % GFP-positive cells imaging, 3 d; cells co-treated with 5-aza-dC sensitizer; scaled so ellipticine positive control = 100%. activation, % at 7.58 µM. 0.055% of 360,000 active. AID 743238;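 active = mean normalized replicate activation at least 10% and every replicate at or above 10%; inconclusive = only one of the two criteria met; inactive = mean below 10% and not all replicates reach 10%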;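 also: 0% = median of on-plate neutral control wells and 100% = ellipticine 6 µM median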
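Assay system – SV40-immortalized XiGFP fibroblast cells, line 68-5-11 · Buffer or medium – DMEM supplemented with 5-aza-dC as sensitizing agent · Dosing – one concentration, pinned · Benchmarks – positive control ellipticine, 6 µM final · Times – 3 days compound exposure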
RAD54 branch – RAD54 (human) branch migration inhibition. 0.14% of 360,000 active. RAD54 Holliday junction branch migration, FAM/BHQ fluorescence. inhibition, % at 10.4 µM. Q92698;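 active = mean normalized replicate activity at least 40 and at least half of replicates scoring 40 or more; inconclusive = only one of the two criteria met; inactive = mean below 40 and under half of replicates reaching 40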;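 also: 0% = median of neutral control wells and 100% = median of positive control wells; inhibitors cause a drop in the FAM fluorescence signal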
Target sequence (Q92698 whole entry, looked up): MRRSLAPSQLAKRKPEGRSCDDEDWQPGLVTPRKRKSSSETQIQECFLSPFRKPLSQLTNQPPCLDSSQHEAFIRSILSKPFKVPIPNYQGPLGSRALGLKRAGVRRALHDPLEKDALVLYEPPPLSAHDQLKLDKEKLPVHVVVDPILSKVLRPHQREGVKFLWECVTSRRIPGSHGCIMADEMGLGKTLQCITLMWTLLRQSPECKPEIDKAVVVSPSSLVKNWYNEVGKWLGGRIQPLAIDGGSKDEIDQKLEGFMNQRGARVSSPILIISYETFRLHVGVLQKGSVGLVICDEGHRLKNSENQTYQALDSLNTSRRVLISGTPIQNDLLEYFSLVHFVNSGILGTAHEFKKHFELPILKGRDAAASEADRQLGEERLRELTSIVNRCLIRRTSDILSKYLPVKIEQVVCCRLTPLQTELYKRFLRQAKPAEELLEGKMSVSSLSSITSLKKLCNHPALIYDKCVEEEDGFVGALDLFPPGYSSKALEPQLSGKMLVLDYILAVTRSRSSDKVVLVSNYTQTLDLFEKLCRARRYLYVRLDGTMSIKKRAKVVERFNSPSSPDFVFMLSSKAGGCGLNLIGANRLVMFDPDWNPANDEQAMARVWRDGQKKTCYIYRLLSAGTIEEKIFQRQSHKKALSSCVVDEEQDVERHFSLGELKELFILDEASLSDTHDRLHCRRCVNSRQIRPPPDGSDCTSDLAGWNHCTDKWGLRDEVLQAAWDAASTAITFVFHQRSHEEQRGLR
E-sel inducer – E-selectin induction on HUVECs. P16581. HUVEC E-selectin immunofluorescence imaging; normalized: neutral wells 0, TNF-alpha wells 100. activation, % at 7.58 µM. 0.37% of 260,000 active;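 active = mean E-selectin-positive cell signal at least 10% of the positive control, reached in at least 60% of replicates, without over 20% cell loss; inconclusive = no rule given, readout overlaps actives, possibly toxicity-flagged; inactive = the rest, including those meeting only one limit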
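material = human umbilical vein endothelial cells (HUVEC), E-selectin induction | quantity = 3,000 cells/well | medium = EGM-2 growth medium on 0.1% gelatin-coated wells | technique = immunofluorescence imaging | read-out basis = % PE-positive cells | control set = TNF-alpha positive control, DMSO neutral control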
AID977621 – wild-type E. coli growth inhibition versus H69 humanized strain – H69 mutant RFP, wild-type GFP, cherry-pick, dose response; shares compounds with rRNA inh HTS; fluorescence, 24 h; activity change, negative = inhibition at 50 µM; 1,900 tested, under 10 active; AID 977621;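 active = Wild-type ribosome reporter drop at least double the humanized mutant ribosome reporter drop, growth loss under a set limit; inconclusive = no clear call, values can overlap the other calls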;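 also: wild-type GFP and H69 mutant RFP strains grown together 50/50 in each well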
AID977628 – E. coli growth inhibition, wild-type GFP versus h24 humanized RFP strain, dose response, h24 mutant RFP vs wild-type GFP, cherry-pick; shares compounds with rRNA inh HTS; E. coli WT GFP strain growth, fluorescence, 24 h; activity change, negative = inhibition at 50 µM; 1,900 tested, under 10 active; AID 977628;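 active = compound lowering the normal-ribosome reporter at least twice as much as the humanized-ribosome reporter, growth loss under a set limit; inconclusive = no clear call, values can overlap the other calls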;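 also: wild-type GFP and h24 humanized RFP strains co-cultured 1 to 1 per well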
* hit, by the source's call; u = inconclusive; x = no result given. This is a sample that favours compounds with a hit; in the whole collection about 2% have one here.

SMILES	rRNA inh HTS	RAD52 anneal inh	PglD inh	XiGFP reactiv	RAD54 branch	E-sel inducer	AID977621	AID977628
C[C@H](CO)N1C[C@H](C)[C@@H](CN(C)Cc2ccc3c(c2)OCO3)Oc2ccc(NC(=O)C3CC3)cc2CC1=O	5	6	1	0	-3	-5	x	x
c1ccc(CNc2ncnc3sccc23)cc1	-21*	-14	-5	0	11	0	x	u
O=C(C[C@H]1CC[C@H](NC(=O)Nc2ccccc2F)[C@H](CO)O1)NCc1ccc(-c2ccccc2)cc1	-20*	3	x	0	x	0	-6.5	u
C[C@H]1CCCCO[C@@H](CN(C)CC2CCCCC2)[C@@H](C)CN([C@@H](C)CO)C(=O)c2cc(NC(=O)c3ccncc3)ccc2O1	0	x	x	0	x	0	x	x
CN(C)C(=O)C[C@H]1CC[C@@H]2[C@H](COC[C@H](O)CN2Cc2nccs2)O1	2	1	3	0	-4	0	x	x
O=[N+]([O-])c1ccc(-[n+]2nc(-c3ccccc3)nn2-c2ccccc2)cc1	-22*	6	-4	0	-7	0	x	u
COCC(=O)Nc1ccc2c(c1)[C@@H]1C[C@H](CC(=O)N[C@H](C)c3ccccc3)O[C@@H](CO)[C@@H]1O2	0	3	0	0	7	0	x	x
COC(=O)CC1COc2ccccc2N1C(=O)c1ccc(Br)cc1 (stereo unspecified)	-25*	-6	2	0	-1	3	-1.5	2.9
COc1cccc(-c2cnc3c(c2)C(=O)N([C@H](C)CO)C[C@H](C)[C@@H](CN(C)Cc2ccncc2)O3)c1	-2	0	1	1	1	-2	x	x
O=S(=O)(NC1CC1)c1ccc(S(=O)(=O)N2CCc3ccccc32)cc1	-20*	-11	-4	x	-14	x	-1.5	x
COc1ccc(Oc2ccc(C(F)(F)F)cc2NC(=O)CC(CC(=O)O)c2ccccc2)cc1 (stereo unspecified)	-36*	1	6	0	-4	1	-9	x
CC(C)NC(=O)Nc1ccc2c(c1)C(=O)N([C@H](C)CO)C[C@H](C)[C@H](CN(C)Cc1ccc(Cl)c(Cl)c1)OCCCC[C@H](C)O2	-5	30	-1	0	0	x	x	x
Cc1ccc(C)c(-c2[nH]ncc2CN2CCCC(CO)(Cc3ccccc3C)C2)c1 (stereo unspecified)	-30*	-3	x	1	x	-1	-8.9	x
C[C@@H]1CN([C@@H](C)CO)C(=O)c2cc(C#CCN(C)C)cnc2O[C@@H]1CN(C)Cc1cccc(C(=O)O)c1	2	-32	0	0	2	x	x	x
CNC[C@@H]1OCCCC[C@H](C)Oc2ccc(NC(=O)c3ccccc3)cc2C(=O)N([C@H](C)CO)C[C@@H]1C	4	-34	1	0	5	0	x	x
C[C@H]1CN([C@@H](C)CO)C(=O)c2cc(NC(=O)c3ccncc3)ccc2O[C@H]1CN(C)C(=O)Nc1ccc(C(F)(F)F)cc1	-3	-1	0	-1	4	0	x	x
NC(=O)c1ncn([C@@H]2O[C@H](C(=O)N[C@H](Cc3c[nH]c4ccccc34)C(=O)N3CCN(CC(=O)N4CCCC4)CC3)[C@@H](O)[C@H]2O)n1	13	-6	x	0	x	u	x	x
O=S1(=O)N[C@H](Cc2ccccc2)COc2cc(N3CCSCC3)ccc21	-16*	-22	x	0	x	0	-0.85	-10
NS(=O)(=O)c1cccc(NC(=O)COC(=O)CSCc2ccccc2)c1	3	-4	5	0	-7	0	x	x
CN(C)S(=O)(=O)c1cccc(NC(=O)c2ccc3c(c2)S(=O)(=O)N=C2CCCCCN23)c1	-20*	-27	-3	0	-4	1	-13	-10
Cc1ccc(S(=O)(=O)N[C@@H]2CC[C@@H](CC(=O)NCc3ccncn3)O[C@@H]2CO)cc1	2	-1	5	0	-2	0	x	x
Cc1cccc(NS(=O)(=O)c2cc3c(cc2C)NC(=O)CO3)c1	-18*	-6	-6	0	-5	0	-1	-9.1
COc1ccc(Cl)cc1NC(=O)CN(C)CC(=O)Nc1ccccc1-c1ccccc1	-24*	-8	-2	0	-14	-1	-9.7	x
COCCCNCCOc1ccc(C(C)(C)c2ccccc2)cc1	-43	2	x	0	x	0	x	x
CCCCN(CC)CCNC(=O)c1cc2c(-c3ccccc3F)nn(C)c2s1	-1	14	5	0	32	x	x	x
SMILES	rRNA inh HTS	RAD52 anneal inh	PglD inh	XiGFP reactiv	RAD54 branch	E-sel inducer	AID977621	AID977628
CCN(CC)CCNC(=S)Nc1ccc2nc(N3CCOCC3)cc(C)c2c1	8	22	11	0	2	0	x	x
C[C@@H]1CN([C@@H](C)CO)C(=O)c2cccc(NC(=O)c3nc4ccccc4s3)c2O[C@H]1CN(C)CC1CC1	-1	14	0	0	-9	0	x	x
S=c1nc(-c2cc(Cl)cc(Cl)c2)[nH][nH]1	-17*	-15	x	0	x	x	-14	u
CC(OC(=O)COc1ccccc1)C(=O)NC1CCCC1 (stereo unspecified)	-18*	2	4	0	8	0	x	-8.7
C[C@H]1CN([C@@H](C)CO)C(=O)c2cc(-c3cccc(F)c3)cnc2O[C@H]1CN(C)C(=O)C1CCCCC1	1	4	-2	0	-17	0	x	x
COc1ccc(Br)c(-c2nc(CS(=O)(=O)c3ccc(F)cc3)no2)c1	-27*	-16	x	0	x	x	x	-7.5
O=C1NC(=S)SC1=Cc1ccc2c(c1)OCO2	-1	-16	5	0	3	2	x	x
Cc1ccc(S(=O)(=O)N[C@@H]2C=C[C@@H](CC(=O)N3CCc4ccccc4C3)O[C@@H]2CO)cc1	-4	-4	1	0	12	0	x	x
COc1ccc(CC(=O)NCc2csc(-c3cccs3)n2)cc1OC	-20*	-10	x	0	x	x	-4.9	x
O=S(=O)(NCc1cc(-c2ccccc2)no1)c1ccccc1Cl	-21*	-18	x	0	x	x	-1.6	1
COC(=O)c1sccc1NC(=O)c1ccc(C)o1	x	x	6	x	-8	x	x	x
C[C@@H](O)C#Cc1ccc([C@H]2[C@H](CO)N3CCCCN(C(=O)c4cccc(F)c4)C[C@@H]23)cc1	2	-9	-1	0	-7	0	x	x
Cc1ccc(S(=O)(=O)N[C@@H]2CC[C@H](CCNC(=O)Nc3ccc(Cl)cc3)O[C@@H]2CO)cc1	-10	14	2	0	-15	1	x	x
CC(NC(=O)c1c(N)[nH]c(C(=O)c2ccccc2)c1-c1ccccc1Br)c1cccc2ccccc12 (stereo unspecified)	-26*	-15	x	0	x	1	4.6	-3
COc1ccccc1C(=O)COC(=O)c1cccs1	-24*	-8	-1	0	2	0	-25	-18
O=C(/C=C/c1cccc([N+](=O)[O-])c1)N1CCN(c2ccc(F)cc2)CC1	x	x	-1	0	4	1	x	x
COC(=O)c1sccc1NC(=O)Cn1nnc(-c2ccccc2C)n1	-30*	-17	x	1	x	x	-12	x
Cc1cc(-c2n[nH]c(=S)n2/N=C/C(Cl)=C/c2ccccc2)n[nH]1	x	x	-157	0	-1	x	x	x
